Screening results as filed in PubChem.
T cruzi repl – blocks replication of Trypanosoma cruzi; inhibition, % (no concentration beside the values); AID 1885; T. cruzi beta-gal in NIH3T3, luminescence, 90 h; 300,000 tested, 1.4% active;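 active means mean inhibition across valid replicates above about 55%, limit read from the data; inconclusive means mean below that limit but half or more replicates reach it; inactive means mean below it, under half of replicates reach it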;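 further: signal also drops with host cell toxicity which is not excluded here; 0% = plate median of DMSO wells and 100% = zero luminescence signal; higher percent means less beta-gal luminescence so fewer parasites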
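assay system = mouse NIH/3T3 fibroblasts infected with β-gal-expressing T. cruzi Tulahuen C4 | input = 5,000 NIH/3T3 host cells per well | buffer or medium = DMEM plus 2% FBS | timing = 3 h host attachment, then at least 90 h co-culture | measured by = GalScreen luminescence, 60 min | evaluation = luminescence reflecting intracellular parasite burden, expressed as percent inhibition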
Cardio protect – modulators protecting cardiomyocytes from myocardial damage; H9c2 cardiomyocytes, H2O2 injury protection, ATPLite, 2 h; protection from H2O2 cell death, % at 20 µM; 360,000 tested, 0.63% active;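 active means compounds giving at least 50% protection of heart cells from peroxide-induced death in the single-dose screen, raw or plate-pattern-corrected value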;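 further: 0% = DMSO wells with peroxide and 100% = DMSO wells without peroxide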
GASC-1 inh – inhibitors of human GASC-1 (JMJD2C) demethylase; Q9H3R0; GST-JMJD2C(1-420) H3K9me3 demethylation, DELFIA europium; inhibition, % at 2.35 µM; 330,000 tested, 0.069% active; AID 2099;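 active means more than half of a compound's replicate wells show inhibition beyond 50%, single wells judged on their own value; inconclusive means some, but no more than half, of replicates pass 50% inhibition; inactive means no replicate passes 50% inhibition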;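 further: signal counts dimethyl H3K9 product captured on neutravidin plate; 0% = median of DMSO wells and 100% = 0.3 times that DMSO median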
Target sequence (Q9H3R0 1-420 limits assumed): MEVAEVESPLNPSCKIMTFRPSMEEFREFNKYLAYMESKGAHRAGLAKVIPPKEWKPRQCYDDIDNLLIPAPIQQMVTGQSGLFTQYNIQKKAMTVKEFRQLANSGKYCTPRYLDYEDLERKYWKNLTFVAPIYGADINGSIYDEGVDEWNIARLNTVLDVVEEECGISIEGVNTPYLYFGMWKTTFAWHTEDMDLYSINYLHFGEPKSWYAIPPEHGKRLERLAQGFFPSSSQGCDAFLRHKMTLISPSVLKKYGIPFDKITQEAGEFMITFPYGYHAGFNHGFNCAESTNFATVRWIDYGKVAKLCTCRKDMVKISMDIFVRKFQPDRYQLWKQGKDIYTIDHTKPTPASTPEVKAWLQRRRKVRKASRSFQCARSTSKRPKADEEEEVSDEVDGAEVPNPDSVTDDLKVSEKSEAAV
PP5 primary – inhibitors of human protein phosphatase 5 (PP5); P53041; inhibition, % at 6.7 µM; purified PP5c, OMFP substrate fluorescence; AID 1987; 320,000 tested, 0.18% active;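 active means inhibition above the campaign's mean inhibition across all tested compounds plus 3 SD, cut at about 9.5% in these data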;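 further: 0% = DMSO only and 100% = 100 µM cantharidin control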
pCIP destab – lowers stability of the mouse p/CIP coactivator protein | Q05BA5 | F442A p/CIP-EGFP cells, EGFP fluorescence, 16 h | decrease of EGFP signal, % at 10 µM | 290,000 tested, 0.01% active;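 active means EGFP signal decrease of at least 30% at 10 µM or well 3 SD below plate mean, unless failing retest; inactive means the rest, including hits failing retest or dose response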
CTSL1 counter – cathepsin L1 inhibition, PFM18AAP counter-screen. inhibition, % at 5.96 µM. 300,000 tested, 0.49% active. recombinant F. hepatica cathepsin L1, Z-Leu-Arg-MCA fluorescence. AID 1906;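 active means inhibition above the mean of all tested compounds plus 3 SD, set per screening campaign, cut at about 17% in these data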;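 further: 0% = plate median of test compound wells and 100% = 1 µM Z-Phe-Ala-diazomethylketone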
An asterisk follows results filed as active; i = inactive; ? = inconclusive; nt = no result shown. Only some compounds are listed: those with a hit (about 2.4% of all), similar ones and a draw of the others.

SMILES | T cruzi repl | Cardio protect | GASC-1 inh | PP5 primary | pCIP destab | CTSL1 counter
COc1c(C)cc(S(=O)(=O)NCCN2CCOCC2)c(C)c1C | -0.4 | 0.2 | -26.7 | 2.7 | 8.0 | 1.1
Cc1[nH]n(-c2ccccc2)c(=O)c1/C=N/N1C(=O)c2ccc3c4c(ccc(c24)C1=O)CC3 | -5.9 | 65.2* | -0.4 | -0.7 | 6.5 | 1.7
COC(=O)C1Cc2c([nH]c3ccccc23)C2(CCN(Cc3ccccc3)CC2)N1 (stereo not drawn) | 70.7* | -0.8 | 10.3 | -1.4 | -14.9 | 5.8
COc1ccc(CCN(Cc2cccs2)S(=O)(=O)c2ccc(S(=O)(=O)N(C)C3CCCCC3)cc2)cc1OC | 61.1* | -4.7 | 13.2 | 3.0 | -2.6 | -1.5
COc1ccc(-n2c(SCC(=O)Nc3ccc(C(=O)O)cc3)nnc2-c2ccccc2)cc1OC | -10.8 | 2.1 | 2.7 | 0.8 | -1.2 | -0.8
Cc1nc2ccc(NC(=O)c3ccc([N+](=O)[O-])cc3[N+](=O)[O-])cc2s1 | 79.4* | -4.8 | -2.0 | 1.9 | -5.0 | 0.5
CCOc1ccc(NS(=O)(=O)c2ccc(C(=O)N3CCC3)cc2)cc1 | -12.6 | -6.0 | -9.4 | -2.8 | 1.4 | -5.5
Cc1ccccc1-c1cccc([C@@H]2C[C@H]3[C@H](CON3C)CN2Cc2cc(Cl)cc(Cl)c2)c1 | nt | -15.8 | nt | nt | nt | nt
CCOc1cc(/C=C(\C#N)c2nc3ccccc3[nH]2)ccc1OC(C)C(=O)O (stereo not drawn) | 9.0 | 6.3 | -8.5 | 1.4 | -6.7 | 0.2
O=C(CSc1nccc(=O)[nH]1)Nc1cccc2ccccc12 | -7.5 | 3.6 | -3.5 | 1.6 | -9.9 | -0.8
CCCCCCCC[n+]1cccc2c3ccccc3ccc21 | 67.8* | -26.4 | -2.4 | -2.6 | 0.9 | 2.0
CCCn1c(SCC(=O)N2c3ccccc3Sc3ccccc32)nc2ccccc21 | 57.1* | -12.7 | 7.0 | 2.1 | 9.3 | 0.4
O=C1NC(c2cccc3ccccc23)Nc2ccccc21 (stereo not drawn) | nt | -3.5 | nt | nt | nt | nt
CCn1c(=O)c([N+](=O)[O-])c(NCCN(C)C)c2ccccc21 | 7.5 | 5.9 | -3.4 | -2.6 | -15.9 | -2.6
Cc1ccc2nc3c(c(Nc4ccc(O)cc4)c2c1)CCC3 | 62.3* | -10.1 | 4.0 | 2.6 | -9.8 | 0.2
Cc1ccc(-c2nnc(NCc3nc4ccccc4[nH]3)c3ccccc23)cc1S(=O)(=O)N(C)C | 13.4 | 41.0 | 1.2 | 2.1 | -4.3 | -1.4
O=C(COc1ccc(Cl)cc1)Nc1cc2c3c(c1)CC(=O)N3CCC2 | 5.8 | 7.9 | 15.6 | -1.1 | nt | -1.8
CCCCN(CC)CCNC(=S)Nc1ccc2nc(N3CCN(C)CC3)cc(C)c2c1 | 63.9* | 7.9 | 0.7 | 2.7 | -0.1 | 2.6
CN(Cc1ccccc1)Cc1c[nH]c2ccccc12 | 55.3* | 2.4 | -1.5 | -1.4 | 2.7 | -0.8
COc1cc(OC)c(NC(=O)Cn2cnc3sc(C)c(S(=O)(=O)N4CCOCC4)c3c2=O)cc1Cl | 3.1 | -2.1 | 4.9 | 3.9 | 12.4 | 0.2
Cc1cc(C(=O)NCc2ccc3c(c2)OCO3)ccc1[N+](=O)[O-] | 4.8 | 1.9 | -1.8 | -0.9 | -4.7 | 3.1
CC12CCC(=O)N1C(C(=O)Nc1nc(-c3ccccc3Cl)cs1)CS2 (stereo not drawn) | 5.3 | 9.7 | 7.6 | 4.0 | nt | -0.6
O=C(O)c1ccc2c(c1)S(=O)(=O)c1cc(N3CCN(c4cnccn4)CC3)ccc1C2=O | nt | 50.2* | nt | nt | nt | nt
O=[N+]([O-])C(/C=C(\Cl)[N+](=O)[O-])=C(N1CCCCC1)N1CCCCC1 | 60.7* | -0.7 | -2.5 | 0.1 | -30.5 | -0.7
Cc1ccc(NC(=O)C(c2ccccc2)C2CCCC2)cc1 (stereo not drawn) | 29.0 | -11.7 | -32.1 | nt | 8.6 | nt
SMILES | T cruzi repl | Cardio protect | GASC-1 inh | PP5 primary | pCIP destab | CTSL1 counter
CCCN(CC(=O)Nc1ccccc1OC)C(=O)CCNC(=O)c1ccccc1OC | 0.6 | 5.9 | -0.5 | 1.5 | nt | 4.2
Cc1cc(NC(=O)c2cc([N+](=O)[O-])cc([N+](=O)[O-])c2)no1 | 54.6* | 2.1 | -18.9 | 1.3 | -0.2 | 0.9
COc1ccc(-c2cc(C(=O)N3CCN(c4cccc(C)c4C)CC3)c3ccccc3n2)cc1OC | 62.3* | 18.0 | -0.5 | 0.8 | nt | 2.6
COc1ccc2c(c1)c(C(=O)N/N=C/c1cccc(O)c1)c(C)n2C | -14.6 | 1.8 | -1.3 | 2.4 | -8.7 | 7.5
Cc1ccc(C(=O)Nc2c(C(=O)NCc3ccco3)cnn2-c2ccccc2)cc1 | -15.8 | 3.7 | -9.0 | -2.1 | -8.9 | 2.4
Fc1ccccc1/C=N/Nc1nc(-c2ccccn2)nc2ccccc12 | 55.4* | nt | -48.9 | -1.7 | -6.3 | 2.8
CCOC(=O)C1=C(Nc2ccccc2)CC(C)(O)C(C(=O)OCC)C1c1ccccc1 (stereo not drawn) | 75.8* | 0.4 | -5.9 | 2.0 | -13.6 | 0.8
Cc1ccc(-n2cc(CNCCc3cscn3)c(-c3ccc(F)cc3)n2)cc1 | 34.4 | -14.1 | 21.6 | 1.6 | -10.6 | -1.8
CC(=O)Nc1ccc(S(=O)(=O)NC2C3(C)CCC(C3)C2(C)C)cc1 (stereo not drawn) | -11.5 | -3.5 | 4.5 | nt | -4.5 | nt
CNCCCOc1cccc(Oc2ccccc2)c1 | 60.2* | 1.4 | -7.7 | 2.4 | 10.2 | -1.0
CC(C)(C)c1ccc(CN(Cc2ccccc2)C(c2ccccn2)c2nnnn2C(C)(C)C)cc1 (stereo not drawn) | 61.8* | -13.0 | -4.4 | 2.1 | -6.1 | 1.6
O=C(NCc1ccccc1)C(=O)NCC(c1ccco1)N1CCN(c2ccccc2F)CC1 (stereo not drawn) | -9.1 | 3.5 | -6.3 | 4.4 | -7.7 | -1.2
NC(=S)N/N=C\c1ccccc1OCc1ccccc1 | 55.0* | -2.1 | -8.1 | -0.5 | -5.5 | 12.1
O=C(CCC(=O)Nc1ccc(Br)cc1)N/N=C/c1cc([N+](=O)[O-])ccc1O | -25.3 | 53.6* | 18.7 | 2.9 | 1.6 | 4.0
O=c1c2ccccc2[nH]c(=S)n1CCCN1CCC(Cc2ccccc2)CC1 | 55.7* | -1.7 | -4.3 | -1.5 | 2.0 | 5.6
O=C(CSc1nnnn1-c1cccc2ccccc12)Nc1ccc(N2CCOCC2)c(Cl)c1 | 73.2* | -7.2 | 0.9 | 3.7 | -3.2 | -0.8
O=C(NC1CCCCC1)c1cc([N+](=O)[O-])ccc1N1CCCC1 | 6.1 | -1.3 | 8.0 | 0.4 | -20.6 | 34.3*
Cc1ccc(NC(=O)C2(C)CCN2C(=O)Cc2cc(F)ccc2F)cc1 (stereo not drawn) | nt | -0.6 | nt | nt | nt | nt
COc1ccc(Cl)cc1NC(=O)NCc1ccccn1 | -8.7 | 4.6 | 4.2 | 1.8 | 4.6 | -3.0
N#C/C(=C/c1cn(-c2ccccc2)nc1-c1cccc(OCc2ccccc2)c1)C(=O)NCCCn1ccnc1 | 60.2* | -3.5 | -1.9 | 1.4 | 4.3 | -1.6
COC(=O)c1ccc(NC(=O)COC(=O)c2cccc3c(=O)c(C)c(-c4ccccc4)oc23)cc1 | 13.2 | 24.7 | -3.4 | 4.3 | -5.2 | -0.2
O=C(CCNC(=O)c1ccc(Cl)cc1)Nc1ccccc1N1CCCC1 | -3.2 | 1.0 | -39.0 | -0.7 | nt | -5.0
N#Cc1c(N2CCCC(O)C2)nc(N)c2c(N)nc3c(c12)CC(=O)N3C12CC3CC(CC(C3)C1)C2 (stereo not drawn) | -0.9 | -21.6 | 137.4 | 13.6* | -14.9 | 25.0*
